Bioassay records as filed in PubChem BioAssay.
OX1R antag-1: OX1R (HCRTR1) antagonists, primary screen, fluorescence, CHO/OX1R cells, Fluo-8 calcium, orexin A | 0.43% of 330,000 active | Orexin/Hypocretin receptor type 1 (Homo sapiens), O43613 | inhibition, % at 5 µM | Fluo-8 calcium fluorescence;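 active = inhibition above its plate's threshold, mean inhibition of all tested compounds on the plate plus 3 SD, cut at about 37% in these data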;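 also: 0% = orexin A challenge wells and 100% = SB-334867-A antagonist wells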
TAAR1 agonist: human TAAR1 agonists, primary screen, Fluo-8 calcium fluorescence, CHO RD-HGA16 cells | vehicle wells 0%, saturating PEA agonist 100% | activation, % at 3 µM | 0.99% of 360,000 active;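 active = activation above the mean activation of all test compounds in the run plus 3 SD, cut at about 38% in these data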
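Test system: RD-HGA16 (CHO) cells co-expressing Gα16 and hTAAR1 | Doses: Single dose, 3 µM | Schedule: 17-24 h seeding, 75 min 37 °C dye, 30 min RT | Evaluation: % activation from peak over basal fluorescence ratio, DMSO-to-PEA scaled | Technique: Kinetic Fluo-8 calcium fluorescence | Benchmarks: Low control DMSO, high control PEA (EC100)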
OX1R antag-2: antagonists of human orexin 1 receptor (OX1R). Orexin/Hypocretin receptor type 1 (Homo sapiens), O43613. OX1R-expressing cells, FRET antagonist read-out. inhibition, % at 6.6 µM. 1.8% of 330,000 active. AID 485270, 2010; in the data active = inhibition mostly above about 38%, no sharp cut-off; inactive = mostly below about 40%;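 also: 0% = agonist challenge alone and 100% = reference antagonist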
CHO parental Ca: ATP-evoked calcium signal inhibitors, parental CHO, primary screen, counter-screen for OX1R antagonist project, cell-based, fluorescence, Fluo-8 calcium dye; parental CHO-K1, ATP-induced calcium, Fluo-8 fluorescence; inhibition, % at 5.6 µM; 0.63% of 330,000 active; AID 463079, 2010;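 active = inhibition above that plate's mean sample inhibition plus 3 SD, cut at about 26% in these data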;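 also: 0% = ATP-challenged DMSO wells and 100% = DMSO wells without ATP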
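material = parental CHO cells | also added = ATP as calcium-mobilizing challenge | dosing = single point at 5.6 µM | detection = intracellular calcium via Fluo-8 no-wash fluorescent dye | read-out = % inhibition | benchmarks = low control ATP plus DMSO, high control DMSO only | repeats = one well per compound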
GPR7 antagonist: GPR7 receptor antagonists, primary screen, cell-based, fluorescence, single concentration; inhibition, % at 4.4 µM; 1.1% of 290,000 active; AID 1861, 2009; Neuropeptides B/W receptor type 1 (Homo sapiens), P48145; GPR7-expressing cells, fluorescence antagonist assay; in the data active = inhibition above about 16%, passing the limit was not always enough;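 also: cells stimulated with the agonist NPW; 0% = agonist with vehicle and 100% = vehicle without agonist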
Target sequence (P48145 whole entry, looked up): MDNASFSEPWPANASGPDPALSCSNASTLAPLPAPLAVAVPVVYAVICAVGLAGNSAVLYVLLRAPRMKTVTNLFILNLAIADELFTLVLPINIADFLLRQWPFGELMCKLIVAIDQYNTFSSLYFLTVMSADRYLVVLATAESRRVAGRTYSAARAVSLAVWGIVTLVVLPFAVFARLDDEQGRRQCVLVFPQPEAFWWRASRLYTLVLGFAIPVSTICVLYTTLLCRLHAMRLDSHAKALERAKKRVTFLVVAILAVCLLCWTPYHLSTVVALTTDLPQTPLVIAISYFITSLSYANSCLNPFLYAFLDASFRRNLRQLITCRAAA
TAAR1 antag: human TAAR1 antagonists, primary screen, Fluo-8 calcium fluorescence, CHO RD-HGA16 cells; Trace amine-associated receptor 1 (Homo sapiens), Q96RJ0; antagonist; inhibition, % at 3 µM; 1.5% of 360,000 active;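 active = inhibition above a per-plate cutoff, the mean inhibition of test compounds on that plate plus 3 SD, cut at about 49% in these data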;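 also: 0% = DMSO plus EC80 beta-PEA response and 100% = DMSO alone without agonist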
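Test system – hTAAR1-expressing CHO RD-HGA16 cells, Gα16-coupled · Also added – β-PEA at EC80 concentration, post-compound challenge · Compound – 3 µM, single point · Incubation – dye loading 75 min at 37 °C, then 30 min room temperature · Measured by – Fluo-8 intracellular calcium dye fluorescence, real-time kinetic reads · Benchmarks – vehicle and agonist controls · Replicates – singlicate, one well per test compound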
OX1R HTRF conf: OX1R (HCRTR1) antagonists, confirmation, cell-based, HTRF; shares compounds with OX1R antag-2; OX1R-expressing cells, HTRF antagonist assay; inhibition, % at 6.6 µM; 49% of 1,800 active; AID 492964, 2010; in the data active = inhibition above about 55%;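 also: CHO cells expressing OX1R stimulated with orexin A at about EC80; 0% = agonist challenge alone and 100% = reference antagonist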
CHO-K1 HTRF cnt: signal inhibition in parental CHO-K1 cells, counter-screen for OX1R antagonist project, cell-based, HTRF | shares compounds with OX1R antag-2 | HTRF counterscreen | inhibition, % at 6.6 µM | 48% of 1,800 active | AID 493232, 2011; in the data active = inhibition above about 17%;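 also: 0% = agonist challenge with vehicle and 100% = vehicle alone without agonist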
* = called active by the depositor; · = no result shown. Sampled rows, rich in hits. Any-hit rate of the full collection: about 4.6%.

SMILES	OX1R antag-1	TAAR1 agonist	OX1R antag-2	CHO parental Ca	GPR7 antagonist	TAAR1 antag	OX1R HTRF conf	CHO-K1 HTRF cnt
CN(c1ccccc1)S(=O)(=O)c1cccc(Cl)c1Cl	-18.5	-3.1	31.3	-8.3	-11.6	-58.1	·	·
O=c1c2ccccc2nc2c3ccccc3c(NCc3ccccn3)nn12	4.0	9.2	90.3*	-18.0	-6.0	11.2	87.7*	6.9
N#Cc1cc([N+](=O)[O-])ccc1NC(=O)COC(=O)C1CC2CCCC(C1)C2=O (centres undefined)	-20.5	2.2	87.8*	-3.3	·	-6.2	32.7	43.3*
COC(=O)C1=C(C)N(C)C(=O)NC1c1cc2c(cc1[N+](=O)[O-])OCO2 (centres undefined)	-5.4	-0.7	91.1*	-11.7	2.2	10.7	33.2	25.0*
OCCCN=c1cc(-c2ccccc2)oc2ccc(Cl)cc12	-24.4	1.7	96.2*	-17.6	-4.7	-7.9	35.7	60.8*
CSCCC(NC(=O)c1ccc(Br)cc1)C(=O)O (centres undefined)	0.6	0.8	6.2	-2.7	-2.3	-15.6	·	·
CCOc1ccc(OCCCC(=O)N(CC)CC(=O)Nc2c(F)cccc2F)cc1	-23.2	2.4	3.8	-23.2	·	-7.8	·	·
O=c1cc(/C=C/c2c(F)cccc2Cl)[nH]c2ccccc12	23.1	0.7	90.1*	-8.5	-1.6	-12.3	90.0*	2.3
O=C1[C@@H]2CSCN2C(=O)CN1Cc1c(F)cccc1Cl	-12.5	0.5	-1.1	-0.4	-13.2	4.4	·	·
O=C(Nc1ccc([N+](=O)[O-])c(NC(=O)c2cccnc2)c1)c1cccnc1	0.7	0.1	8.1	-2.9	·	1.4	·	·
O=C(N/N=C/c1ccc(O)cc1)c1cc[n+](Cc2ccccc2)cc1	-13.2	5.2	90.2*	-11.3	0.9	-3.7	38.6	45.2*
c1ccc(CCn2c(SCc3ccccc3)nnc2-c2ccncc2)cc1	-33.2	9.9	101.3*	-21.8	-7.2	-8.4	14.9	-2.5
CCCCN1C(=O)c2ccc(C(=O)OCC(=O)N3CCN(c4ccccc4)CC3)cc2C1=O	-25.6	1.6	1.8	-24.0	·	5.2	·	·
O=C1C=C(c2ccc3c(c2)OCO3)C[C@@H](c2ccc(F)cc2)C1	-2.8	9.3	6.9	-3.3	·	-9.3	·	·
Cc1ccc2ncc(NC(=O)c3ccc(F)cc3)c(=O)n2c1	-18.9	17.9	90.8*	-1.2	-1.6	-6.5	29.4	33.3*
CCCCCCSc1ccc([C@H]2N[C@@](C)(C(=O)OC)[C@H]3C(=O)N(C)C(=O)[C@@H]23)cc1	-10.4	4.5	4.4	8.5	·	10.4	·	·
Cc1ccc(NC(=S)NCC(C)CSc2ccc(Cl)cc2)cc1 (centres undefined)	-7.6	1.2	24.4	7.7	-11.7	-0.1	·	·
NC(=O)[C@@H]1CCCCNc2c(F)cc([N+](=O)[O-])cc2C(=O)N[C@@H](CC(=O)O)C(=O)N[C@@H](CCC(=O)O)C(=O)N1	-14.1	·	109.6*	10.6	-5.3	·	33.8	33.4*
Cc1noc(C)c1COC(=O)c1ccc2c(c1)OCO2	-4.8	3.7	6.0	0.7	-10.0	5.0	·	·
CCCCNC1=CC(=O)C(=O)c2ccccc21	-4.6	7.1	161.5*	2.3	-4.0	-4.4	88.1*	100.6*
CC(O)c1nc2cc([N+](=O)[O-])ccc2n1Cc1ccccc1 (centres undefined)	-9.4	6.3	12.3	-14.1	-4.6	-12.2	·	·
O=C(COc1ccc2c(c1)OCO2)Nc1ccccc1F	-3.1	-0.3	8.3	-9.7	-1.1	-1.3	·	·
